Measurements published in ChEMBL document CHEMBL1147162, “Synthesis, pharmacological evaluation and electrochemical studies of novel 6-nitro-3,4-methylenedioxyphenyl-N-acylhydrazone derivatives: Discovery of LASSBio-881, a new ligand of cannabinoid receptors” (2007).
The source made the active and inactive calls.

Tests used:
Rattus norvegicus [1] = assay: Antiinflammatory activity against carrageenan-induced paw edema in Wistar rat at 300 umol/kg, po after 3 hrs; format: functional
Outline: (§1)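 Fasted Wistar rats of both sexes (150–200 g) were dosed orally at 300 µmol/kg in 5% arabic gum in saline. One hour later they were injected subplantar with 0.1 mg/paw carrageenan, with saline in the contralateral paw. Paw volume was read by plethysmometer 3 h later as the difference between the paws. Results are % inhibition vs vehicle; ID50 is also given.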

[2] = system: Radical scavenging activity; assay: Antioxidant activity assessed as DPPH radical scavenging activity at 0.1 mM; format: functional
Mus musculus [3] = assay: Antihyperalgesic effect against formalin-induced pain in mouse at 100 umol/kg, po assessed as licking activity in inflammatory phase; format: functional
Outline: (§2)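 Mice injected subplantar in one hind paw with 20 µL 2.5% formalin; compounds given orally at 100 µmol/kg in 5% arabic gum 60 min before. Time spent licking or biting the injected paw was recorded, with the neurogenic phase at 0–5 min and the inflammatory phase at 15–30 min. Percent inhibition is vs vehicle (ANOVA/Dunnett).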

Mus musculus [4] = assay: Antihyperalgesic effect against formalin-induced pain in mouse at 100 umol/kg, po assessed as licking activity in neurogenic phase; format: functional; outline: as §2
[5] = Antioxidant activity assessed as superoxide degradation at 0.25 mM; format: functional
Outline: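 The reaction was started with xanthine oxidase (~0.2 U/mL). Cytochrome c reduction was read spectrophotometrically at the Soret band as ΔA/min; % degradation is relative to vehicle.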

[6] = Antioxidant activity assessed as hydroxyl radical degradation at 0.5 mM; format: functional
Outline: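 2-Deoxy-D-ribose (10 mM) was incubated with Hepes pH 7.2 (10 mM), compound in DMSO (0.5 mM) and H2O2 (1 mM) for 1 h at 37 °C, started with Fe(NH4)2(SO4)2 10 µM. Results are % degradation vs vehicle.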

Mus musculus [7] = assay: Antiinflammatory activity against TPA-induced ear edema in Swiss mouse at 300 umol/kg, po after 6 hrs; format: functional
Outline: (§3)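 Fasted Swiss mice received an oral dose of 300 µmol/kg (5% arabic gum suspension) 1 h before topical challenge on the right ear (20 µl acetone): AA 500 µg/ear or TPA 2 µg/ear. The left ear got acetone. Ears were weighed from 7 mm punches 1 h after AA or 6 h after TPA. Inhibition = (C−T)/C×100 vs vehicle.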

Lymphocyte = assay: Inhibition of lymphocyte proliferation; format: functional, cell-based
Outline: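 Nylon wool-enriched splenic T cells in supplemented DMEM + 1% nutridoma were cultured in triplicate with soluble anti-CD3 (2% v/v 145.2C11) and PMA 0.5 ng/mL plus compound for 3 days at 37 °C in 7% CO2. [3H]thymidine (1.0 µCi/well) was added for the last 18 h and incorporation counted; at least 3 experiments.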

Rattus norvegicus [8] = assay: Antiinflammatory activity against carrageenan-induced paw edema in Wistar rat; format: functional; details: read-out: ID50 (the source's name); outline: as §1
T-cell [9] = assay: Induction of anti CD3-stimulated T-lymphocyte apoptosis after 48 hrs; format: functional
Outline: (§4)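 Nylon wool-enriched mouse splenic T cells (10^6/mL, DMEM + 1% nutridoma) were stimulated with anti-CD3 (145.2C11) plus PMA, with or without compound at 10 µM, for 48 h at 37 °C in 7% CO2. They were stained with FITC-annexin V (apoptosis) and 7-AAD (necrosis) and analysed by flow cytometry. Runs were in triplicate with at least 3 experiments.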

T-cell [10] = assay: Induction of anti CD3-stimulated T-lymphocyte necrosis after 48 hrs; format: functional; outline: as §4
Mus musculus [11] = assay: Antiinflammatory activity against AA-induced ear edema in Swiss mouse at 300 umol/kg, po after 1 hr; format: functional; outline: as §3
Mus musculus [12] = assay: Antinociceptive activity in Swiss mouse at 100 umol/kg, po assessed as increase in latency time; format: functional, organism-based
Outline: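 Hot plate held at 55 ± 1 °C. Swiss mice of both sexes (18–25 g), fasted 8 h, were given 100 µmol/kg orally. Latency to first paw licking or jumping was read at 0, 30, 60, 90 and 120 min, with a 25 s cut-off. Morphine 39.5 µmol/kg was the positive control; n = 7–10.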

[13] = target: Cannabinoid receptor 1 (Mus musculus) (UniProt P47746); assay: Displacement of [3H]SR141716A from CB1 cannabinoid receptor in Swiss mouse brain homogenate; format: tissue-based
Outline: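 Swiss mouse (30–40 g) whole-brain membranes, 160 µg protein, were incubated with 10 nM [3H]SR141716A plus PMSF (FAAH inhibitor) in Tris/EDTA/MgCl2 buffer with fatty acid-free BSA, pH 7.4, for 1 h at 30 °C. Nonspecific binding was set with 100 µM AM281. Samples were filtered on PEI-treated filters and counted by scintillation; n = 5 animals.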

Sequence of Cannabinoid receptor 1 (Mus musculus) (P47746 whole entry): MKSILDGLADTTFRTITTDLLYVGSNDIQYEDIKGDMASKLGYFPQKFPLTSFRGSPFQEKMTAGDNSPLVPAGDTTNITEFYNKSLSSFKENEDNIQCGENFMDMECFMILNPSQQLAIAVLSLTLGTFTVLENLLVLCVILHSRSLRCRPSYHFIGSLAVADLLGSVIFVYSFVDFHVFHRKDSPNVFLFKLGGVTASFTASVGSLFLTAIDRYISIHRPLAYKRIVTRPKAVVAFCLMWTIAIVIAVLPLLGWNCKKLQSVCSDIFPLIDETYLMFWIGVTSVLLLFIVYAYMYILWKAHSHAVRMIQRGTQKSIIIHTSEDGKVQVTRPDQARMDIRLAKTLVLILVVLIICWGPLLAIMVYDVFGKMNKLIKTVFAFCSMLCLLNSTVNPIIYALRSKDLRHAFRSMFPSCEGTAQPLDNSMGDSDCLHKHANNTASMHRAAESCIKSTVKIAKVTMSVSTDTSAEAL

## O=C(N/N=C/c1ccccc1)c1cc2c(cc1[N+](=O)[O-])OCO2
Rattus norvegicus [1]
  inhibition in vivo at 300 µmol/kg: 3.5%
[2]
  Activity: 7.49%
Mus musculus [3]
  inhibition in vivo at 100 µmol/kg: 1.5%
Mus musculus [4]
  inhibition in vivo at 100 µmol/kg: -21.1%
[5]
  Activity: 19.6%
[6]
  Activity: 83.2%

## O=C(N/N=C/c1ccncc1)c1cc2c(cc1[N+](=O)[O-])OCO2
Rattus norvegicus [1]
  inhibition in vivo at 300 µmol/kg: 13.3%

## O=C(N/N=C/c1cccs1)c1cc2c(cc1[N+](=O)[O-])OCO2
Rattus norvegicus [1]
  inhibition in vivo at 300 µmol/kg: 3.4%

## O=C(N/N=C/c1ccc[nH]1)c1cc2c(cc1[N+](=O)[O-])OCO2
Rattus norvegicus [1]
  inhibition in vivo at 300 µmol/kg: 20.9%

## CC(C)(C)c1cc(/C=N/NC(=O)c2cc3c(cc2[N+](=O)[O-])OCO3)cc(C(C)(C)C)c1O
Mus musculus [7]
  inhibition in vivo at 300 µmol/kg: 24.1%
Lymphocyte
  Activity: Active
Rattus norvegicus [8]
  ED50: 195 µmol/kg
Rattus norvegicus [1]
  inhibition in vivo at 300 µmol/kg: 31.7%
T-cell [9]
  Activity: 43.8%
[2]
  Activity: 32%
T-cell [10]
  Activity: 0%
Mus musculus [11]
  inhibition in vivo at 300 µmol/kg: 36%
Mus musculus [12]
  Activity: Active
Mus musculus [3]
  inhibition in vivo at 100 µmol/kg: 13.4%
[13]
  Activity: 71%
Mus musculus [4]
  inhibition in vivo at 100 µmol/kg: 44.5%
[5]
  Activity: -2.9%
[6]
  Activity: 84.6%

## CCCCC/C=C\C/C=C\C/C=C\C/C=C\CCCC(=O)NCCO [ANANDAMIDE]
T-cell [9]
  Activity: 50.8%
T-cell [10]
  Activity: 0.1%

## O=C(N/N=C/c1ccco1)c1cc2c(cc1[N+](=O)[O-])OCO2
Rattus norvegicus [1]
  inhibition in vivo at 300 µmol/kg: 4.1%

## O=C(N/N=C/c1cccs1)c1ccc2c(c1)OCO2
Mus musculus [7]
  inhibition in vivo at 300 µmol/kg: -10.5%
Rattus norvegicus [8]
  ED50: 14.3 µmol/kg
Rattus norvegicus [1]
  inhibition in vivo at 300 µmol/kg: 29.7%
Mus musculus [11]
  inhibition in vivo at 300 µmol/kg: -1.6%
Mus musculus [3]
  inhibition in vivo at 100 µmol/kg: 48.6%
Mus musculus [4]
  inhibition in vivo at 100 µmol/kg: 17.9%

## O=C(N/N=C/c1ccccn1)c1cc2c(cc1[N+](=O)[O-])OCO2
Rattus norvegicus [1]
  inhibition in vivo at 300 µmol/kg: 22.8%

## CS(=O)(=O)Nc1ccc([N+](=O)[O-])cc1Oc1ccccc1 [NIMESULIDE]
Mus musculus [7]
  inhibition in vivo at 300 µmol/kg: -10.6%
Rattus norvegicus [8]
  ED50: 22.7 µmol/kg
Rattus norvegicus [1]
  inhibition in vivo at 300 µmol/kg: 57.5%
Mus musculus [11]
  inhibition in vivo at 300 µmol/kg: 100%
Mus musculus [3]
  inhibition in vivo at 100 µmol/kg: 70.3%
Mus musculus [4]
  inhibition in vivo at 100 µmol/kg: 9.3%

## CC(C)(C)c1cc(/C=N/NC(=O)c2ccc3c(c2)OCO3)cc(C(C)(C)C)c1O
Mus musculus [7]
  inhibition in vivo at 300 µmol/kg: -19.6%
Rattus norvegicus [8]
  ED50: 96.5 µmol/kg
Rattus norvegicus [1]
  inhibition in vivo at 300 µmol/kg: 36.4%
[2]
  Activity: 45.7%
Mus musculus [11]
  inhibition in vivo at 300 µmol/kg: 26.7%
Mus musculus [3]
  inhibition in vivo at 100 µmol/kg: 3.1%
Mus musculus [4]
  inhibition in vivo at 100 µmol/kg: 4.1%
[6]
  Activity: 85.2%
